For experiment [1], the system named is PDGFR-β NHE G-quadruplexes. The conditions noted are these: cited from earlier work.
Experiment [2] concerns BCL2 i-motif / BCL2 transcription. The note with it: cited from earlier work.
Experiment [3] relates to PDGFR-β 3′-end G-quadruplex. Kind of experiment: CD spectral and thermal-melt analysis with constituent PDGFR-β G-quadruplexes. It counts as binding, human. The procedure, abridged: (§1)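 Oligo at 5 μM final in 50 mM Tris-HCl with 50 mM K+, pH 7.4. Heated to 95 °C for 5 min, slowly cooled, then incubated 30 min with molar equivalents of compound or DMSO. CD 230–330 nm at room temperature, triplicate scans averaged and baseline-corrected. Melt at 262 nm from 20 to 95 °C at 1 °C/min. Tm by nonlinear regression, ±1 °C.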

Experiment [4] relates to PDGFR-β promoter WT-NHE luciferase construct. Kind of experiment: Luciferase reporter assay, WT-NHE construct. The note with it: 24 h. It is filed as cell-based, human. (In a reporter assay the amount or activity of a reporter protein is the signal.)
A further experiment relates to HEK293. Kind of experiment: MTS cytotoxicity assay in HEK293. It counts as cell-based, human. The note with it: read-out: IC50 in HEK 293.
Experiment [5] relates to PDGFR-β NHE WT 41-mer (FL Pu41). It is filed as binding, human. The note with it: CD spectral and thermal melt analysis. In a few lines: as §1
Experiment [6] relates to PDGFR-β promoter R1 mutant NHE luciferase construct. Kind of experiment: Luciferase reporter assay, R1 NHE construct. The note with it: HEK 293, 100 μM, 24 h. It is filed as cell-based, human.
The subject of experiment [7] is NO-NHE luciferase construct. Put plainly: Luciferase reporter assay, NO-NHE construct. It counts as cell-based, human. The note with it: HEK 293, 100 μM, 24 h.
The test system of experiment [8] is PDGFR-β Py41 WT i-motif FRET probe. Put plainly: i-motif FRET assay, WT probe. The note with it: probe 20 nM, compound 200 nM, 30 min. It is filed as binding, human.
For experiment [9], the system named is PDGFR-β Py41 R1 mutant i-motif FRET probe. Kind of experiment: i-motif FRET assay, R1 mutant probe. It is filed as binding, human.
The subject of another experiment is WT PDGFR-β i-motif. Kind of experiment: CD spectral and thermal-melt analysis with WT i-motif. It is filed as binding, human. The conditions noted are these: increasing concentrations of compound. The procedure, abridged: (§2)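 Oligo at 5 μM final in 10 mM sodium cacodylate, pH 6.5. Heated to 95 °C for 5 min, slowly cooled to room temperature, then given molar equivalents of compound or DMSO for 30 min. CD spectra 230–350 nm at room temperature, triplicate scans averaged and baseline-corrected. Melts followed at 286 nm, 20–95 °C at 1 °C/min. Tm by nonlinear regression.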

In experiment [10] the test system is R1 mutant PDGFR-β i-motif. Kind of experiment: CD spectral and thermal-melt analysis with R1 mutant i-motif. It counts as binding, human. The procedure, abridged: as §2
The next experiment concerns SK-N-SH. Put plainly: MTS cytotoxicity assay in SK-N-SH. It is filed as cell-based. The note with it: read-out: IC50 concentration in SK-N-SH. A general note: Formazan colour is commonly taken as a measure of viable cells.
The test system of a further experiment is PDGFR-β transcript. Put plainly: qRT-PCR of PDGFR-β transcript in SK-N-SH. It counts as cell-based. The conditions noted are these: 24 h, relative to DMSO control. A general note: Real-time PCR tracks product formation cycle by cycle.

Some results are limits rather than exact numbers.

For `Cc1oc2nc1-c1nc(co1)-c1nc(co1)-c1nc(co1)-c1nc(co1)-c1nc(co1)C1=NC(CS1)c1nc-2c(C)o1` (stereo not shown) [telomestatin], in [1], the “G-quadruplex binding selectivity in PDGFR-β NHE” value was “appeared to bind selectively to the 3′-end G-quadruplex” and the “effect on PDGFR-β” value is reported as “produced a decrease in PDGFR-β”.
As for `CC(C)CCC[C@@H](C)[C@H]1CC[C@H]2[C@@H]3CC[C@H]4C[C@H](NC(=O)C[N+]5(C)CCCCC5)CC[C@]4(C)[C@H]3CC[C@]12C.[I-]` [IMC48], the “effect on BCL2 transcription” value in experiment [2] was “increased BCL2 transcription”.
Consider `COc1ccc2c(c1)CN([C@@H](C)[C@H]1CC[C@H]3[C@@H]4CC[C@H]5C[C@@H](O)CC[C@]5(C)[C@H]4CC[C@]13C)CO2` [IMC76], for which the “effect on BCL2 transcription” value in experiment [2] is “decreasing BCL2 transcription”.
On to `Cc1c2ccncc2c(C)c2c1[nH]c1ccc(OCCN(C)C)cc12` [NSC338258], for which the “increase in thermal stability of 3′-end G-quadruplex” value in [3] (1 mol equiv of compound) was found to be 4 °C; in experiment [3] (2 mol equiv of compound), 9 °C. Moreover, the “selectivity of luciferase inhibition WT-NHE versus NO-NHE” value in experiment [4] (IC50 and 50% IC50 concentrations) is “moderate degree of selectivity”. Besides, the “binding to PDGFR-β NHE compared with MYC promoter G-quadruplex” value in [1] was “binds almost as well to the PDGFR-β NHE as to the MYC promoter G-quadruplex”.
Turning to `CN1CCc2ccccc2C1Cc1ccccc1NC(=O)c1sc2ccccc2c1Cl` (stereo not shown) [NSC309874], the figures for the IC50 with HEK293 and in the experiment on SK-N-SH were greater than 100 µM and 100 µM, respectively. Besides, the “interaction with PDGFR-β G-quadruplex-forming sequence” value in [5] is “negligible interaction”. For the same compound, the “downregulation of luciferase activity, WT-NHE construct” value in experiment [4] (HEK 293, 100 μM) is on record as “approximately 45%”. Further, the “downregulation of luciferase activity, R1 NHE construct” value in [6] is roughly 50%. Also, in experiment [7], the “effect on luciferase activity, NO-NHE construct” value is recorded as “does not inhibit transcription”. Further, in [8], the “increase in FRET signal, WT probe” value worked out at 170%. Also, the “increase in FRET of the R1 mutant” value in experiment [9] (FRET (pH 6.6) high-throughput screening) is “more than 2 fold”. In addition, the “increase in FRET signal, R1 mutant probe” value in [9] (probe 20 nM, compound 200 nM, 30 min) was determined as 218%. Also, the “shift in λMAX of CD spectrum of WT i-motif” value with WT PDGFR-β i-motif is “from 286 to 279”. Further, in experiment [10] (CD thermal melt), the “effect on Tm of R1 mutant i-motif” value is “small increase in Tm”. In experiment [10] (increasing concentrations of compound), the “effect on CD of R1 mutant i-motif” value is “little change in the CD”. Further, the “reduction of PDGFR-β expression” value in the experiment with PDGFR-β transcript (0.5 IC50 (50 μM)) was “approximately 25%”; with PDGFR-β transcript (IC50 (100 μM)) it was roughly 50%.
